Published values gathered from unrelated publications.
Each line is one published result; the experiments were not run side by side.
Target: Serine/threonine-protein kinase Chk1 (CHEK1, Homo sapiens, UniProt O14757)
Sequence (O14757 1-476, as in one of the studies): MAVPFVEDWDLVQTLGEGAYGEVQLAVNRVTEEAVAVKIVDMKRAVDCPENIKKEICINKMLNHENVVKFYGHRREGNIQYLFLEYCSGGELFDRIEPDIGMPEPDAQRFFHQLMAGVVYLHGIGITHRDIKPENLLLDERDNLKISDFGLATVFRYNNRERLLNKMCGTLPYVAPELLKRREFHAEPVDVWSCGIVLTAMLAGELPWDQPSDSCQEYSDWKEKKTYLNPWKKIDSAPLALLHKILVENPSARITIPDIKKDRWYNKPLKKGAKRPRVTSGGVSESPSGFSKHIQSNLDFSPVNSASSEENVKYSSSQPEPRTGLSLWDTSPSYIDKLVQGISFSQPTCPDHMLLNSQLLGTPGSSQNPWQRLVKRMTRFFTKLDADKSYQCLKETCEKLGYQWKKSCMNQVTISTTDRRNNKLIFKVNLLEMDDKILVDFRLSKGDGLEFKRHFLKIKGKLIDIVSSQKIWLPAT

Compound | observed | action | method | concentration | endpoint | result
FC(F)c1nc2ccccc2n1-c1nc(N2CCOCC2)nc(N2CCOCC2)n1 | enzyme activity | inhibitor |  | 10 µM | remaining activity | 90%
CNC(=O)Nc1ccc2c(c1)[C@@]1(CC2)OC(=O)N(CC(=O)N(Cc2ccc(F)cc2)[C@@H](C)C(F)(F)F)C1=O | cell-free assay |  | competition with immobilised ligand | 1 µM | remaining binding | 100%
O=C(Nc1cnn(-c2csc(C(=O)NC3COC3)c2)c1)Nc1c(F)cccc1Cl | enzyme activity | inhibitor |  | 5 µM | remaining activity | 141%
COc1cc2c(Nc3ccc(Br)cc3F)ncnc2cc1OCC1CCN(C)CC1 | cell-free assay |  |  | 0.5 µM | remaining signal | 94.4%
Nc1nc(Nc2ccccc2)sc1C(=O)c1c(F)cccc1F | enzyme activity | inhibitor |  | 10 µM | remaining activity | 86%
CCN(CC)CCNC(=O)c1c(C)[nH]c(/C=C2\C(=O)Nc3ccc(F)cc32)c1C | cell-free assay |  |  | 0.5 µM | remaining signal | 29.2%
CC(C)(C)c1nc2c(s1)c1nc(N)ncc1c1ccc(NS(=O)(=O)c3c(F)cccc3F)c(F)c12 | enzyme activity | inhibitor | radiometric | 1 µM | remaining activity | 94%
Cc1ccc(C(=O)Nc2ccc(CN3CCN(C)CC3)c(C(F)(F)F)c2)cc1C#Cc1cnc2cccnn12 | enzyme activity | inhibitor |  | 23.5 nM | remaining activity | 96%
O=C(NS(=O)(=O)c1ccc(NCC2CCOCC2)c([N+](=O)[O-])c1)c1ccc(N2CCN(Cc3ccc(C(F)(F)F)cc3-c3ccc(Cl)cc3)CC2)cc1Oc1cnc2[nH]ccc2c1 | cell-free assay |  | competition with immobilised ligand | 1 µM | remaining binding | 100%
COc1cc(Nc2cnc(C#N)c(O[C@H](C)CN(C)C)n2)ncc1-c1cnn(C)c1 | enzyme activity | inhibitor | radiometric | 10 µM | remaining activity | 6%
Clc1ccc(Nc2nnc(Cc3ccncc3)c3ccccc23)cc1 | cell-free assay |  |  | 0.5 µM | remaining signal | 96.5%
CCS(=O)(=O)c1cc2cc(C[C@](O)(CC(C)(C)c3ccc(F)cc3C(N)=O)C(F)(F)F)[nH]c2cn1 | cell-free assay |  | competition with immobilised ligand | 1 µM | remaining binding | 97%
COc1cc(/C=C/C(=O)CC(=O)/C=C/c2ccc(O)c(OC)c2)ccc1O | enzyme activity | inhibitor |  | 1 µM | activity vs control | 57%
Nc1cnc(N2CCc3cc(S(=O)(=O)Nc4c(F)cc(Cl)cc4F)cc(N4CCCC4=O)c32)nc1 | cell-free assay |  | competition with immobilised ligand | 1 µM | remaining binding | 95%
Cc1ccc(NC(=O)c2ccc(C)c(C(F)(F)F)c2)cc1C#Cc1nn(C2CCC(O)CC2)c2ncnc(N)c12 (stereo not drawn) | cell-free assay |  |  | 10 µM | remaining signal | 114%
COc1cc(Cl)c(C(=O)N[C@@H](CN[C@H]2CC[C@@H](N)CC2)Cc2ccc(C#N)cc2)cc1-c1ccc(CN[C@H](C)c2ccc(C)cc2)o1 | enzyme activity | inhibitor |  | 1 µM | remaining activity | 100%
Nc1ncnc2occ(-c3ccc(NC(=O)Nc4cc(C(F)(F)F)ccc4F)cc3)c12 | cell-free assay | inhibitor |  | 20 µM | remaining signal | 100%
O=C1Nc2ccc(Cl)cc2C1=Cc1cc(Cl)c(O)c(Cl)c1 | cell-free assay |  |  | 0.5 µM | remaining signal | 86.4%
CN(C)CC#Cc1ccc(OCCCc2sc(N3CCc4cccc(C(=O)Nc5nc6ccccc6s5)c4C3)nc2C(=O)O)c(F)c1 | cell-free assay |  | competition with immobilised ligand | 1 µM | remaining binding | 89%
Cn1c(=O)n(-c2ccc(C(C)(C)C#N)cc2)c2c3cc(-c4cnc5ccccc5c4)ccc3ncc21 | enzyme activity | inhibitor |  | 10 µM | remaining activity | 146%
Nc1c(C(=O)NCc2ccc(C(=O)NCCCC3CCCCC3)cc2)cnn1-c1ccccc1 | cell-free assay |  | competition with immobilised ligand | 0.1 µM | remaining binding | 100%
O=C(Nc1cnn(-c2csc(C(=O)NC3COC3)c2)c1)Nc1ccccc1Cl | enzyme activity | inhibitor |  | 5 µM | remaining activity | 98.7%
C#Cc1cccc(Nc2ncnc3cc(OCCOC)c(OCCOC)cc23)c1 | cell-free assay |  |  | 0.5 µM | remaining signal | 95.1%
CS(=O)(=O)NCC[C@H](NC(=O)c1cncc2c1cnn2-c1ccc(F)cc1)c1ccnc(S(C)(=O)=O)c1 | cell-free assay |  | competition with immobilised ligand | 1 µM | remaining binding | 97%
